Activity calls are given as the source filed them. The calls are words filed in the database; no cut-off is given here.
Columns and labels:
[1] = test system: DU-145; test: Antiproliferative activity against human DU145 cells expressing ALDH1A1 assessed as reduction in cell survival measured after 96 hrs by MTT assay; type: functional, cell-based; conditions: DU-145, 96 h
Outline: (§1)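 Adherent prostate cancer cells seeded in 96-well plates, left overnight at 37 °C, 5% CO2, 100% humidity, then exposed to compounds at 12.5–200 μM for 96 h. Read-out: MTT (0.5 mg/mL) added for 4 h at 37 °C, formazan dissolved in DMSO, absorbance at 540 nm. IC50 from five-dose screen.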

[2] = test system: PC-3; test: Antiproliferative activity against human PC-3 cells expressing ALDH1A1 and ALDH3A1 assessed as reduction in cell survival measured after 96 hrs by MTT assay; type: functional, cell-based; conditions: PC-3, 96 h; outline: as §1
[3] = test system: LNCaP; test: Antiproliferative activity against human LNCaP cells expressing ALDH1A3 assessed as reduction in cell survival measured after 96 hrs by MTT assay; type: functional, cell-based; outline: as §1
[4] = target: T1, Aldehyde dehydrogenase, dimeric NADP-preferring (Homo sapiens) (UniProt P30838); test: Inhibition of N-terminal-His6 tagged recombinant human ALDH3A1 using 4-NBA as substrate in absence of NADP+ by fluorimetric analysis
T1 sequence (whole entry): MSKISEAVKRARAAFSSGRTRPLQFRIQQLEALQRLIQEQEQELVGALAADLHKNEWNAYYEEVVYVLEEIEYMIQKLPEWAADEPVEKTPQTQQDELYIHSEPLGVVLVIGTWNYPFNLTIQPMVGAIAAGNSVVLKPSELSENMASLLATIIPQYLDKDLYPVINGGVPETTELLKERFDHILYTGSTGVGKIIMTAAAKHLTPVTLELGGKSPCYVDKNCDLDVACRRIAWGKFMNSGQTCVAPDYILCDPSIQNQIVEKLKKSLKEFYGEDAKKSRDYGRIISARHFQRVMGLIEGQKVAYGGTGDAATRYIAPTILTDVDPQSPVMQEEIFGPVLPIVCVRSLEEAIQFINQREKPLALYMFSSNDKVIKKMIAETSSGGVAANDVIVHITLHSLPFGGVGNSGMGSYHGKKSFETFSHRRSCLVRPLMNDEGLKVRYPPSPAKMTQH
Outline: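 The standard 5-min preincubation of enzyme with inhibitor was run without NADP+, and compared with preincubation including cofactor. Fluorimetric NADPH read-out; mean ± SE.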

[5] = test system: H568; test: Cytotoxicity against human H568/15 RM cells assessed as reduction in cell viability at 50 to 200 uM incubated for 72 hrs in presence of docetaxel by AlamarBlue staining based analysis; type: functional; conditions: dose 50-200 µM
Outline: (§2)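 Primary prostate epithelial cells (radical prostatectomy cancer or transurethral resection BPH) seeded at 5000 cells/well in SCM, 24 h at 37 °C, 5% CO2. Treated with inhibitor at 50 or 200 μM plus 1 nM docetaxel (DMSO stocks 200 mM) for 72 h. Alamar Blue added at 10% volume, 1–4 h at 37 °C. Viability is % of DMSO-treated control; triplicate, mean; paired two-tailed t-test.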

[6] = test system: H415; test: Cytotoxicity against human H415/15 cells assessed as reduction in cell viability incubated for 72 hrs by AlamarBlue staining based analysis; type: functional; conditions: dose 50-200 µM
Outline: (§3)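 Primary prostate epithelial cells (cancer from radical prostatectomy, BPH from transurethral resection) plated 5000 cells/well in SCM for 24 h at 37 °C, 5% CO2, then given inhibitor alone at 50 or 200 μM (200 mM DMSO stocks) for 72 h. Alamar Blue at 10% of volume for 1–4 h. Viability is % of DMSO control; triplicate, mean.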

[7] = test system: H431; test: Cytotoxicity against human H431/14 LM cells assessed as reduction in cell viability at 50 to 200 uM incubated for 72 hrs in presence of docetaxel by AlamarBlue staining based analysis; type: functional; conditions: dose 50-200 µM; outline: as §2
[8] = test system: H568; test: Cytotoxicity against human H568/15 RM cells assessed as reduction in cell viability incubated for 72 hrs by AlamarBlue staining based analysis; type: functional; conditions: dose 50-200 µM; outline: as §3
[9] = test system: H431; test: Cytotoxicity against human H431/14 LM cells assessed as reduction in cell viability incubated for 72 hrs by AlamarBlue staining based analysis; type: functional; conditions: dose 50-200 µM; outline: as §3
[10] = test system: H415; test: Cytotoxicity against human H415/15 cells assessed as reduction in cell viability at 50 to 200 uM incubated for 72 hrs in presence of docetaxel by AlamarBlue staining based analysis; type: functional; conditions: dose 50-200 µM; outline: as §2
[11] = test system: H488; test: Cytotoxicity against human H488/14 RM cells assessed as reduction in cell viability at 50 to 200 uM incubated for 72 hrs in presence of docetaxel by AlamarBlue staining based analysis; type: functional; conditions: dose 50-200 µM; outline: as §2
[12] = test system: H488; test: Cytotoxicity against human H488/14 RM cells assessed as reduction in cell viability incubated for 72 hrs by AlamarBlue staining based analysis; type: functional; conditions: dose 50-200 µM; outline: as §3
[13] = test system: H517; test: Cytotoxicity against human H517/15 RM cells assessed as reduction in cell viability at 50 to 200 uM incubated for 72 hrs in presence of docetaxel by AlamarBlue staining based analysis; type: functional; conditions: dose 50-200 µM; outline: as §2
[14] = target: T1, Aldehyde dehydrogenase, dimeric NADP-preferring (Homo sapiens); test: Inhibition of N-terminal-His6 tagged recombinant human ALDH3A1 assessed as remaining enzyme activity by measuring fluorescence of NADPH using 4-NBA and NADP+ as substrate at 10 uM by fluorimetric analysis relative to control
Outline: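 Single-point screen at 10 μM inhibitor, 1% DMSO final. Enzyme in 50 mM Tris–HCl, 5 mM DTT, pH 8.0, with 1 mM NADP+ and 4-NBA at 31 and 250 μM. NADPH fluorescence (ex 340/em 460 nm) or absorbance at 340 nm. Enzyme kept 50–100-fold below substrate; result is % remaining activity.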

[15] = test system: H517; test: Cytotoxicity against human H517/15 RM cells assessed as reduction in cell viability incubated for 72 hrs by AlamarBlue staining based analysis; type: functional; conditions: dose 50-200 µM; outline: as §3
[16] = target: T2, Aldehyde dehydrogenase 1A1 (Homo sapiens, UniProt P00352); test: Substrate activity at N-terminal-His6 tagged recombinant human ALDH1A1 at 10 uM […] by fluorimetric analysis relative to hexanal; type: ADME
T2 sequence (P00352 whole entry): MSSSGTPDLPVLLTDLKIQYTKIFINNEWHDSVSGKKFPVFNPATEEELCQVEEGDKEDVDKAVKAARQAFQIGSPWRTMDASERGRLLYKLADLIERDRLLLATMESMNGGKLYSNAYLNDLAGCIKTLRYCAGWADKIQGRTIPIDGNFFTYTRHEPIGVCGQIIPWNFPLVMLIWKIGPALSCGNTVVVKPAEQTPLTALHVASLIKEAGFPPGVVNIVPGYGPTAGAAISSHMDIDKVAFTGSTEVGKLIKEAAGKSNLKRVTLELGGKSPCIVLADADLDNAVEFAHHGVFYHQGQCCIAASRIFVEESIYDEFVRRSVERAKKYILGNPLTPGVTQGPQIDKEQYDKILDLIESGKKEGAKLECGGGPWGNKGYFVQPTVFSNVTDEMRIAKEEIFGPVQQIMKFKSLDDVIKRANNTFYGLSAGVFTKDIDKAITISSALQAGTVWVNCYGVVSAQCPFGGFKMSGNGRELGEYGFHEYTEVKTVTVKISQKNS
Outline: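 Compound at 10 μM used as substrate in place of hexanal. Buffer 50 mM HEPES, 0.5 mM EDTA, 0.5 mM DTT, pH 8.0, with 500 μM NAD+. NADH fluorescence (ex 340/em 460 nm). Activity given as % of that with 10 μM hexanal; mean ± SE.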

[17] = target: T3, Aldehyde dehydrogenase, dimeric NADP-preferring (Homo sapiens, UniProt P30838); test: Substrate activity at N-terminal-His6 tagged recombinant human ALDH3A1 at 10 uM […] by fluorimetric analysis relative to 4-NBA; type: ADME
T3 sequence (P30838 whole entry): T1 sequence (whole entry)
Outline: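 Compound at 10 μM used as substrate in place of 4-NBA. Buffer 50 mM Tris–HCl, 5 mM DTT, pH 8.0, with 1 mM NADP+. NADPH fluorescence (ex 340/em 460 nm). Activity given as % of that with 10 μM 4-NBA; mean ± SE.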

Activity [14] [%]	Structure (SMILES)	Activity [6]	Activity [8]	Activity [9]	Activity [12]	Activity [15]	further results
	CCCN(CCC)c1ccc(C=O)cc1OC						IC50 [1]: 71 µM; IC50 [2]: 75 µM; IC50 [3]: 50 µM
< 15	CCCN(CCC)c1ccc(C=O)cc1[N+](=O)[O-]	Dose-Dependent Effect	Dose-Dependent Effect	Dose-Dependent Effect	Dose-Dependent Effect	Dose-Dependent Effect	inhibition [4]: Active; Activity [5]: Active; Activity [7]: Active; Activity [10]: Active; Activity [11]: Active; Activity [13]: Active
< 15	CCCN(CCC)c1ccc(C=O)cc1Br	Dose-Dependent Effect	Dose-Dependent Effect	Dose-Dependent Effect	Dose-Dependent Effect	Dose-Dependent Effect	Activity [16]: 3.14%; Activity [5]: Active; Activity [7]: Active; Activity [10]: Active; Activity [11]: Active; Activity [13]: Active; Activity [17]: < 5%
< 15	CCCN(CCC)c1ccc(C=O)cc1C						IC50 [1]: 103 µM; IC50 [2]: 106 µM; IC50 [3]: 61 µM
< 15	CCCN(CCC)c1ccc(C=O)cc1						
	CCN(CC)c1ccc(C=O)cc1	Dose-Dependent Effect	Dose-Dependent Effect	Dose-Dependent Effect	Dose-Dependent Effect	Dose-Dependent Effect	
< 15	CCCN(CCC)c1ccc(C=O)cc1Cl						

— ChEMBL document CHEMBL5046287 (J Med Chem, 2022)
